Test results reported in ChEMBL document CHEMBL1687776, “Origin and molecular evolution of the determinant of methicillin resistance in staphylococci” (2010).
Converted amounts (≈) assume the structure as drawn.

Assays:
[1] = system: Staphylococcus fleurettii; test: Antibacterial activity against mecA-negative Staphylococcus fleurettii SFMN01 by agar dilution method; type: functional; settings: Mammaliicoccus fleurettii
Summary of the method: (§1)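 MIC by agar dilution on Mueller-Hinton agar following CLSI guidelines. Resistance was assigned using CLSI breakpoints. Agents tested were oxacillin, ampicillin, ceftizoxime, ceftriaxone and cefoxitin. Strains were from animal or food sources and identified by hsp60 and/or sodA sequencing. mecA absence was assessed by PCR with degenerate primers for mecA and its homologues.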

[2] = system: Staphylococcus fleurettii; test: Antibacterial activity against methicillin-resistant mecA-positive Staphylococcus fleurettii SFMP04 by agar dilution method; type: functional; settings: Mammaliicoccus fleurettii
Summary of the method: (§2)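 MIC by agar dilution on Mueller-Hinton agar per CLSI guidance; resistance judged against CLSI breakpoints. Strains were animal or food isolates (type strains for S. sciuri subspecies), typed by hsp60 and/or sodA sequencing; mecA homologue carriage checked by PCR with degenerate primers. Agents tested: oxacillin, ampicillin, ceftizoxime, ceftriaxone, cefoxitin.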

Staphylococcus vitulinus [3] = test: Antibacterial activity against methicillin-resistant mecA-positive Staphylococcus vitulinus SVMP04 by agar dilution method; type: functional; settings: Mammaliicoccus vitulinus; summary of the method: as §2
[4] = system: Staphylococcus fleurettii; test: Antibacterial activity against methicillin-resistant mecA-positive Staphylococcus fleurettii SFMP01(CCUG 43834T) by agar dilution method; type: functional; settings: Mammaliicoccus fleurettii; summary of the method: as §2
Staphylococcus vitulinus [5] = test: Antibacterial activity against mecA-negative Staphylococcus vitulinus SVMN10 by agar dilution method; type: functional; settings: Mammaliicoccus vitulinus; summary of the method: as §1
Staphylococcus vitulinus [6] = test: Antibacterial activity against mecA-negative Staphylococcus vitulinus SVMN07 by agar dilution method; type: functional; settings: Mammaliicoccus vitulinus; summary of the method: as §2
Staphylococcus vitulinus [7] = test: Antibacterial activity against mecA-negative Staphylococcus vitulinus SVMN13 by agar dilution method; type: functional; settings: Mammaliicoccus vitulinus; summary of the method: as §1
[8] = Antibacterial activity against methicillin-resistant mecA-positive Staphylococcus sciuri subsp. sciuri ATCC 29062T by agar dilution method; type: functional; settings: Mammaliicoccus sciuri; summary of the method: as §2
Staphylococcus vitulinus [9] = test: Antibacterial activity against mecA-negative Staphylococcus vitulinus SVMN04 by agar dilution method; type: functional; settings: Mammaliicoccus vitulinus; summary of the method: as §2
[10] = system: Staphylococcus fleurettii; test: Antibacterial activity against methicillin-resistant mecA-positive Staphylococcus fleurettii SFMP02 by agar dilution method; type: functional; settings: Mammaliicoccus fleurettii; summary of the method: as §2
[11] = system: Staphylococcus fleurettii; test: Antibacterial activity against methicillin-resistant mecA-positive Staphylococcus fleurettii SFMP08 by agar dilution method; type: functional; settings: Mammaliicoccus fleurettii; summary of the method: as §2
Staphylococcus vitulinus [12] = test: Antibacterial activity against methicillin-resistant mecA-positive Staphylococcus vitulinus SVMP06 by agar dilution method; type: functional; settings: Mammaliicoccus vitulinus; summary of the method: as §2
Staphylococcus vitulinus [13] = test: Antibacterial activity against mecA-negative Staphylococcus vitulinus SVMN06 by agar dilution method; type: functional; settings: Mammaliicoccus vitulinus; summary of the method: as §2
Staphylococcus vitulinus [14] = test: Antibacterial activity against methicillin-resistant mecA-positive Staphylococcus vitulinus SVMP03 by agar dilution method; type: functional; settings: Mammaliicoccus vitulinus; summary of the method: as §2
Staphylococcus vitulinus [15] = test: Antibacterial activity against mecA-negative Staphylococcus vitulinus SVMN11 by agar dilution method; type: functional; settings: Mammaliicoccus vitulinus; summary of the method: as §2
Staphylococcus vitulinus [16] = test: Antibacterial activity against mecA-negative Staphylococcus vitulinus SVMN08 by agar dilution method; type: functional; settings: Mammaliicoccus vitulinus; summary of the method: as §1
Staphylococcus vitulinus [17] = test: Antibacterial activity against mecA-negative Staphylococcus vitulinus SVMN02 by agar dilution method; type: functional; settings: Mammaliicoccus vitulinus; summary of the method: as §2
[18] = system: Staphylococcus fleurettii; test: Antibacterial activity against methicillin-resistant mecA-positive Staphylococcus fleurettii SFMP06 by agar dilution method; type: functional; settings: Mammaliicoccus fleurettii; summary of the method: as §2
[19] = system: Staphylococcus fleurettii; test: Antibacterial activity against mecA-negative Staphylococcus fleurettii SFMN02 by agar dilution method; type: functional; settings: Mammaliicoccus fleurettii; summary of the method: as §1
Staphylococcus vitulinus [20] = test: Antibacterial activity against mecA-negative Staphylococcus vitulinus SVMN03 by agar dilution method; type: functional; settings: Mammaliicoccus vitulinus; summary of the method: as §1
[21] = system: Staphylococcus fleurettii; test: Antibacterial activity against methicillin-resistant mecA-positive Staphylococcus fleurettii SFMP05 by agar dilution method; type: functional; settings: Mammaliicoccus fleurettii; summary of the method: as §2
Staphylococcus vitulinus [22] = test: Antibacterial activity against mecA-negative Staphylococcus vitulinus SVMN09 by agar dilution method; type: functional; settings: Mammaliicoccus vitulinus; summary of the method: as §2
Staphylococcus vitulinus [23] = test: Antibacterial activity against methicillin-resistant mecA-positive Staphylococcus vitulinus SVMP02 by agar dilution method; type: functional; settings: Mammaliicoccus vitulinus; summary of the method: as §2
[24] = system: Staphylococcus fleurettii; test: Antibacterial activity against methicillin-resistant mecA-positive Staphylococcus fleurettii SFMP03 by agar dilution method; type: functional; settings: Mammaliicoccus fleurettii; summary of the method: as §2
[25] = system: Staphylococcus fleurettii; test: Antibacterial activity against methicillin-resistant mecA-positive Staphylococcus fleurettii SFMP07 by agar dilution method; type: functional; settings: Mammaliicoccus fleurettii; summary of the method: as §2
Staphylococcus vitulinus [26] = test: Antibacterial activity against mecA-negative Staphylococcus vitulinus SVMN12 by agar dilution method; type: functional; settings: Mammaliicoccus vitulinus; summary of the method: as §2
Mammaliicoccus lentus = test: Antibacterial activity against mecA-negative Staphylococcus lentus ATCC 29070T by agar dilution method; type: functional; summary of the method: as §1
Staphylococcus vitulinus [27] = test: Antibacterial activity against mecA-negative Staphylococcus vitulinus SVMN14 by agar dilution method; type: functional; settings: Mammaliicoccus vitulinus; summary of the method: as §2
Staphylococcus vitulinus [28] = test: Antibacterial activity against methicillin-resistant mecA-positive Staphylococcus vitulinus SVMP01 by agar dilution method; type: functional; settings: Mammaliicoccus vitulinus; summary of the method: as §2
[29] = Antibacterial activity against methicillin-resistant mecA-positive Staphylococcus sciuri subsp. rodentium ATCC 700061T by agar dilution method; type: functional; settings: Mammaliicoccus sciuri; summary of the method: as §2
[30] = Antibacterial activity against mecA-positive Staphylococcus sciuri subsp. carnaticus ATCC 700058T by agar dilution method; settings: Mammaliicoccus sciuri
Staphylococcus vitulinus [31] = test: Antibacterial activity against mecA-negative Staphylococcus vitulinus SVMN05 by agar dilution method; type: functional; settings: Mammaliicoccus vitulinus; summary of the method: as §2
Staphylococcus vitulinus [32] = test: Antibacterial activity against mecA-negative Staphylococcus vitulinus SVMN01 (ATCC 51145T) by agar dilution method; type: functional; settings: Mammaliicoccus vitulinus; summary of the method: as §1
Staphylococcus vitulinus [33] = test: Antibacterial activity against methicillin-resistant mecA-positive Staphylococcus vitulinus SVMP05 by agar dilution method; type: functional; settings: Mammaliicoccus vitulinus; summary of the method: as §2

Compound | MIC [1] [µg/mL] | MIC [2] [µg/mL] | MIC (Staphylococcus vitulinus [3]) [µg/mL] | MIC [4] [µg/mL] | MIC (Staphylococcus vitulinus [5]) [µg/mL] | MIC (Staphylococcus vitulinus [6]) [µg/mL] | MIC (Staphylococcus vitulinus [7]) [µg/mL] | MIC [8] [µg/mL] | MIC (Staphylococcus vitulinus [9]) [µg/mL] | MIC [10] [µg/mL] | MIC [11] [µg/mL] | MIC (Staphylococcus vitulinus [12]) [µg/mL] | MIC (Staphylococcus vitulinus [13]) [µg/mL] | MIC (Staphylococcus vitulinus [14]) [µg/mL] | MIC (Staphylococcus vitulinus [15]) [µg/mL] | MIC (Staphylococcus vitulinus [16]) [µg/mL] | MIC (Staphylococcus vitulinus [17]) [µg/mL] | MIC [18] [µg/mL] | MIC [19] [µg/mL] | MIC (Staphylococcus vitulinus [20]) [µg/mL] | other results
Cc1onc(-c2ccccc2)c1C(=O)N[C@@H]1C(=O)N2[C@@H]1SC(C)(C)[C@@H]2C(=O)O [OXACILLIN] | 0.5 (≈ 1.25 µM) | 128 (≈ 319 µM) | 0.5 (≈ 1.25 µM) | 64 (≈ 159 µM) | 0.5 (≈ 1.25 µM) | 0.5 (≈ 1.25 µM) | 0.5 (≈ 1.25 µM) | 0.5 (≈ 1.25 µM) | 0.5 (≈ 1.25 µM) | 8 (≈ 19.9 µM) | 64 (≈ 159 µM) | 0.5 (≈ 1.25 µM) | 0.5 (≈ 1.25 µM) | 0.5 (≈ 1.25 µM) | 0.5 (≈ 1.25 µM) | 0.5 (≈ 1.25 µM) | 0.5 (≈ 1.25 µM) | 64 (≈ 159 µM) | 0.5 (≈ 1.25 µM) | 0.5 (≈ 1.25 µM) | MIC [21]: 32 µg/mL (≈ 79.7 µM); MIC (Staphylococcus vitulinus [22]): 0.5 µg/mL (≈ 1.25 µM); MIC (Staphylococcus vitulinus [23]): 0.5 µg/mL (≈ 1.25 µM); MIC [24]: 128 µg/mL (≈ 319 µM); MIC [25]: 8 µg/mL (≈ 19.9 µM); MIC (Staphylococcus vitulinus [26]): 0.5 µg/mL (≈ 1.25 µM); MIC (Mammaliicoccus lentus): 0.5 µg/mL (≈ 1.25 µM); MIC (Staphylococcus vitulinus [27]): 0.5 µg/mL (≈ 1.25 µM); MIC (Staphylococcus vitulinus [28]): 0.5 µg/mL (≈ 1.25 µM); MIC [29]: 0.5 µg/mL (≈ 1.25 µM); MIC [30]: 1 µg/mL (≈ 2.49 µM); MIC (Staphylococcus vitulinus [31]): 0.25 µg/mL (≈ 0.623 µM); MIC (Staphylococcus vitulinus [32]): 0.5 µg/mL (≈ 1.25 µM); MIC (Staphylococcus vitulinus [33]): 0.5 µg/mL (≈ 1.25 µM)
CC1(C)S[C@@H]2[C@H](NC(=O)[C@H](N)c3ccccc3)C(=O)N2[C@H]1C(=O)O [AMPICILLIN] | 0.125 (≈ 0.358 µM) | 1 (≈ 2.86 µM) | < 0.063 | 1 (≈ 2.86 µM) | < 0.063 | < 0.063 | < 0.063 | 0.125 (≈ 0.358 µM) | < 0.063 | 1 (≈ 2.86 µM) | 1 (≈ 2.86 µM) | < 0.063 | < 0.063 | < 0.063 | 0.125 (≈ 0.358 µM) | < 0.063 | < 0.063 | 1 (≈ 2.86 µM) | 0.125 (≈ 0.358 µM) | < 0.063 | MIC [21]: 0.25 µg/mL (≈ 0.715 µM); MIC (Staphylococcus vitulinus [22]): < 0.063 µg/mL; MIC (Staphylococcus vitulinus [23]): < 0.063 µg/mL; MIC [24]: 1 µg/mL (≈ 2.86 µM); MIC [25]: 0.25 µg/mL (≈ 0.715 µM); MIC (Staphylococcus vitulinus [26]): < 0.063 µg/mL; MIC (Mammaliicoccus lentus): < 0.063 µg/mL; MIC (Staphylococcus vitulinus [27]): < 0.063 µg/mL; MIC (Staphylococcus vitulinus [28]): < 0.063 µg/mL; MIC [29]: 0.125 µg/mL (≈ 0.358 µM); MIC [30]: 0.125 µg/mL (≈ 0.358 µM); MIC (Staphylococcus vitulinus [31]): < 0.063 µg/mL; MIC (Staphylococcus vitulinus [32]): 0.125 µg/mL (≈ 0.358 µM); MIC (Staphylococcus vitulinus [33]): < 0.063 µg/mL
CO/N=C(\C(=O)N[C@@H]1C(=O)N2C(C(=O)O)=C(CSc3nc(=O)c(O)nn3C)CS[C@H]12)c1csc(N)n1 [CEFTRIAXONE] | 4 (≈ 7.21 µM) | 64 (≈ 115 µM) | 2 (≈ 3.61 µM) | 16 (≈ 28.9 µM) | 1 (≈ 1.8 µM) | 2 (≈ 3.61 µM) | 1 (≈ 1.8 µM) | 8 (≈ 14.4 µM) | 2 (≈ 3.61 µM) | 16 (≈ 28.9 µM) | 16 (≈ 28.9 µM) | 2 (≈ 3.61 µM) | 4 (≈ 7.21 µM) | 4 (≈ 7.21 µM) | 4 (≈ 7.21 µM) | 0.25 (≈ 0.451 µM) | 4 (≈ 7.21 µM) | 32 (≈ 57.7 µM) | 4 (≈ 7.21 µM) | 1 (≈ 1.8 µM) | MIC [21]: 8 µg/mL (≈ 14.4 µM); MIC (Staphylococcus vitulinus [22]): 2 µg/mL (≈ 3.61 µM); MIC (Staphylococcus vitulinus [23]): 2 µg/mL (≈ 3.61 µM); MIC [24]: 64 µg/mL (≈ 115 µM); MIC [25]: 8 µg/mL (≈ 14.4 µM); MIC (Staphylococcus vitulinus [26]): 1 µg/mL (≈ 1.8 µM); MIC (Mammaliicoccus lentus): 2 µg/mL (≈ 3.61 µM); MIC (Staphylococcus vitulinus [27]): 2 µg/mL (≈ 3.61 µM); MIC (Staphylococcus vitulinus [28]): 4 µg/mL (≈ 7.21 µM); MIC [29]: 8 µg/mL (≈ 14.4 µM); MIC [30]: 8 µg/mL (≈ 14.4 µM); MIC (Staphylococcus vitulinus [31]): 1 µg/mL (≈ 1.8 µM); MIC (Staphylococcus vitulinus [32]): 8 µg/mL (≈ 14.4 µM); MIC (Staphylococcus vitulinus [33]): 4 µg/mL (≈ 7.21 µM)
